Consider two molecules from ChEMBL document CHEMBL4265978, “In search of constrained FTY720 and phytosphingosine analogs as dual acting anticancer agents targeting metabolic and epigenetic pathways” (Eur J Med Chem, 2018).

Activity calls are given as the source filed them. No cut-off for these calls is given here.

Experiment [1] deals with T1, Histone deacetylase (Mus musculus) (UniProt Q8VH37+Q9Z2V6+Q9Z2V5+O09106+Q8C2B3+P70288+O88895+Q91WA3+Q99N13+Q6NZM9+Q6P3E7). Kind of experiment: Inhibition of HDAC in mouse FL5.12 cells assessed as increase in histone H3 acetylation at 10 uM after 6 hrs by Western blot analysis. Format: cell-based. The method in brief: (§1)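 Histones acid-extracted in 0.2 N HCl overnight at 4°C; protein measured by BCA. Samples run on 4-12% gels and transferred to nitrocellulose, blocked in 5% BSA. Probed overnight at 4°C for acetyl-H3K9, H3K18, H4K5, H4K8 and total H3/H4, then with IRDye secondaries; infrared imaging.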

The target in experiment [2] is T1, Histone deacetylase (Mus musculus). Kind of experiment: Inhibition of HDAC in MEF assessed as increase in histone H3 acetylation at 10 to 20 uM after 6 hrs by Western blot analysis. Format: cell-based. The method in brief: as §1
Experiment [3] has the same target. Kind of experiment: Inhibition of HDAC in MEF assessed as increase in histone H3K9 acetylation at 5 uM after 6 hrs by Western blot analysis. It is filed as cell-based. The method in brief: as §1
The target is the same in experiment [4]. Kind of experiment: Inhibition of HDAC in MEF assessed as increase in histone H3K18 acetylation at 5 uM after 6 hrs by Western blot analysis. It is filed as cell-based. The method in brief: as §1
Experiment [5] has the same target. Kind of experiment: Inhibition of HDAC in MEF assessed as increase in histone H3 acetylation at 5 uM after 6 hrs by Western blot analysis. It is filed as cell-based. The method in brief:
as §1

The target is the same in experiment [6]. Kind of experiment: Inhibition of HDAC in MEF assessed as increase in histone H4K5 acetylation at 5 uM after 6 hrs by Western blot analysis. Format: cell-based. The method in brief:
as §1

Experiment [7] has the same target. Kind of experiment: Inhibition of HDAC in MEF assessed as increase in histone H4K8 acetylation at 5 uM after 6 hrs by Western blot analysis. Format: cell-based. In outline:
as §1

The target is the same in experiment [8]. Put plainly: Inhibition of HDAC in MEF assessed as increase in histone H4 acetylation at 5 uM after 6 hrs by Western blot analysis. It is filed as cell-based. The method in brief:
as §1

The target is the same in experiment [9]. Kind of experiment: Inhibition of HDAC in MEF assessed as increase in histone H3K9 acetylation at 6.1 uM after 24 hrs by Western blot analysis. Format: cell-based. In outline: as §1
Experiment [10] shares this target. Put plainly: Inhibition of HDAC in MEF assessed as increase in histone H3K18 acetylation at 6.1 uM after 24 hrs by Western blot analysis. Format: cell-based. In outline:
as §1

For experiment [11] the target is unchanged. Put plainly: Inhibition of HDAC in MEF assessed as increase in histone H3 acetylation at 6.1 uM after 24 hrs by Western blot analysis. Format: cell-based. The method in brief:
as §1

Experiment [12] has the same target. Kind of experiment: Inhibition of HDAC in MEF assessed as increase in histone H4K5 acetylation at 10 uM after 6 hrs by Western blot analysis. It is filed as cell-based. The method in brief: as §1
For experiment [13] the target is unchanged. Kind of experiment: Inhibition of HDAC in MEF assessed as increase in histone H4 acetylation at 10 uM after 6 hrs by Western blot analysis. It is filed as cell-based. In outline:
as §1

For experiment [14], the target named is Histone deacetylase (Homo sapiens) (UniProt Q13547+O15379+Q9UBN7+Q92769+Q9UQL6+Q8WUI4+Q9BY41+Q96DB2+P56524+Q9UKV0+Q969S8). Kind of experiment: Inhibition of HDAC (unknown origin) at 5 uM. Format: protein assay.
Experiment [15] concerns FL5.12. Kind of experiment: Cytotoxicity against mouse FL5.12 cells after 48 hrs by DAPI or propidium iodide staining-based flow cytometric analysis. To be noted: FL5.12, 48 h. Format: functional, cell-based. In outline: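 FL5.12 (murine hematopoietic, IL-3-dependent) cells treated at 25,000/mL; viability read at 48 h by DAPI or propidium iodide dye exclusion on flow cytometry. IC50 fitted, reported with 95% confidence interval.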

Experiment [16] has as its system FL5.12. Kind of experiment: Downregulation of CD98 expression in mouse FL5.12 cells at 2.5 uM after 3 hrs by DAPI staining-based FACS analysis relative to control. It is filed as functional. The method in brief:
(§2)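 FL5.12 cells plated at 225-250,000/mL and treated 3 h. 150-200,000 cells stained in triplicate on ice for 30 min with PE-anti-mouse CD98, with PE rat IgG2a κ as isotype control. Read by flow cytometry, gated on viable cells (DAPI exclusion or scatter). Loss given as mean of at least 2 biological replicates.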

The test system of experiment [17] is FL5.12. Kind of experiment: Downregulation of CD98 expression in mouse FL5.12 cells at 10 uM after 3 hrs by DAPI staining-based FACS analysis relative to control. Format: functional. The method in brief: as §2
The subject of experiment [18] is FL5.12. Put plainly: Cytotoxicity against mouse FL5.12 cells assessed as vacuole formation at 10 uM after 3 hrs by […]. Format: functional, cell-based. The method in brief:
(§3)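 FL5.12 cells treated at 200,000/mL for 3 h, then imaged at 100× by brightfield/DIC. At least 5 images per condition, at least 2 biological replicates. Two researchers scored each replicate independently: 0 no vacuoles, + some cells, ++ most cells with at least 1 vacuole, +++ all cells heavily vacuolated.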

The target in experiment [19] is Histone deacetylase 1 (Homo sapiens) (UniProt Q13547). Put plainly: Inhibition of human recombinant HDAC1 at 20 uM after 15 to 30 mins by COLOR DE LYS-based colorimetric method. The method in brief: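 Recombinant HDAC1 or HeLa extract incubated with acetylated lysine substrate at 37°C for 15-30 min. Developer then added: 10-15 min at 37°C with absorbance at 405 nm (colorimetric kit), or 15 min at RT with fluorescence at ex 355/em 460 nm, corrected using ± trichostatin A.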
Chain of Histone deacetylase 1 (Homo sapiens) (Q13547 whole entry): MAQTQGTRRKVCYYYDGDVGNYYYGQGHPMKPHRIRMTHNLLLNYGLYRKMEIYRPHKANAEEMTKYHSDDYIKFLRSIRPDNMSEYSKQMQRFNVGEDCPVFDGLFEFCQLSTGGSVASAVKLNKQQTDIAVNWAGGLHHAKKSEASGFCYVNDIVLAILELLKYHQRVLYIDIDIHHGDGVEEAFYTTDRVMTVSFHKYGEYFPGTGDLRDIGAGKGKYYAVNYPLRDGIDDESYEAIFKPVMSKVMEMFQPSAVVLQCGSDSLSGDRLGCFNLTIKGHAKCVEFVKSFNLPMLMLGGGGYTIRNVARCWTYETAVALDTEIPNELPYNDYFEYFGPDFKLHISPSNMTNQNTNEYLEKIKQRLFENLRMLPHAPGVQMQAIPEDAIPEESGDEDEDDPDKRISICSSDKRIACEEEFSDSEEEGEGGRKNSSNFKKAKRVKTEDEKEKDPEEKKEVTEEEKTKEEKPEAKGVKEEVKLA

The test system of experiment [20] is FL5.12. Kind of experiment: Cytotoxicity against mouse FL5.12 cells assessed as vacuole formation at 2.5 uM after 3 hrs by […]. Format: functional, cell-based. The method in brief: as §3

As to `CCCCCCCCc1ccc(CCC(N)(CO)COP(=O)(O)O)cc1` (stereo not given), the inhibition entry in experiment [1], in [2], in [3], in [4], in experiment [5] and in experiment [6] was “inactive” in each case. Also, the inhibition entry in experiment [7], in [8], in experiment [9], in experiment [10], in experiment [11] and in [12] was “inactive” in each case. In experiment [13], the inhibition result is “inactive”. The inhibition in [14] lay in the range of 60 to 75%.

In the experiment with FL5.12 [15], `CCCCCCCCc1ccc(C(=O)C[C@H]2C[C@H](CO)CN2)cc1.Cl` came in with an IC50 of 2000 nM. For the same molecule, the Activity is 44% with FL5.12 [16] and 60% in the experiment on FL5.12 [17]. Also, the outcome in the experiment with FL5.12 [18] and with FL5.12 [20] was Active. Also, the inhibition result in [19] was “inactive”.
